# The list is not random: actives were taken first. Their share in the collection is about 1.2%.
# CAL PDZ FP-1 – blocks peptide binding to the human CAL PDZ domain; purified CAL PDZ, TMR-peptide fluorescence polarization, 1 h; inhibition, % at 24.9 µM; hit rate 0.92% among 300,000; AID 602252;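 active means mean inhibition of at least 30% with at least half of replicates also reaching 30%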;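 further: 0% = DMSO neutral control and 100% = excess unlabeled competitor peptide PRC23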
# CAL PDZ FP-2 – inhibitors of human CAL PDZ peptide binding; Q9HD26; purified CAL PDZ, TMR-peptide fluorescence polarization, 1 h; inhibition, % at 20 µM; hit rate 0.02% among 330,000; AID 504414;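 active means highest replicate inhibition of at least 40%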;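 further: plate controls were DMSO neutral control wells for no effect and unlabeled competitor peptide control wells for full effect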
#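 Control set: unlabelled peptide and DMSO controls / Material: purified CerCALP PDZ construct / Timing: 1 h incubation at room temperature before polarization reading / Doses: 20 µM, one dose / Detection: fluorescence polarization (mP)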
# ARNT-TACC3 inh – disruptors of human ARNT/TACC3 interaction; inhibition, % at 9.99 µM; AlphaScreen His-ARNT PAS-B/GST-TACC3 binding, luminescence; TACC3 fragment carries E629A point mutation; hit rate 0.66% among 390,000;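 active means mean inhibition of replicates at least 50% and at least half of replicates each reaching 50%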;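 further: 0% = complete ARNT plus TACC3 wells and 100% = ARNT alone without TACC3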
# The depositor's hits bear a star; nt = no result given; + = active, no number; ! = not active in a repeat.
SMILES,CAL PDZ FP-1,CAL PDZ FP-2,ARNT-TACC3 inh
Nc1ncnc(Sc2ccc(Cl)cc2)c1[N+](=O)[O-],1,0,49*
COc1ccc(C(CC(=O)O)NC(=O)c2cccs2)cc1 (stereo not given),nt,0,-1
Cc1ccc(/C=C2/CNC/C(=C/c3ccc(C)cc3)C2=O)cc1,39*,0,-8
CC(C)n1c(=S)[nH]c2c1c(=O)[nH]c(=O)n2C,43*,-2,1
C[C@@H]1CCCCO[C@@H](CN(C)C(=O)C2CCCCC2)[C@@H](C)CN([C@@H](C)CO)C(=O)c2cc(NC(=O)CCC(F)(F)F)ccc2O1,nt,nt,-7
C=CCN=c1scc(-c2ccccc2)n1/N=C/c1ccccn1,-2,0,47*
CO[C@H]1CN(C)C(=O)c2ccc(NS(=O)(=O)c3cn(C)cn3)cc2OC[C@@H](C)N(Cc2cccc(F)c2)C[C@H]1C,nt,nt,0
COCC(=O)N(C)C[C@@H]1Oc2cc(-c3ccccc3F)ccc2S(=O)(=O)N([C@H](C)CO)C[C@H]1C,nt,nt,-3
Cc1noc(C)c1NC(=O)Nc1cccc2c1O[C@@H](CN(C)C)[C@H](C)CN([C@H](C)CO)C2=O,nt,nt,-1
O=C(N/N=C/C1CC=CCC1)c1ccccc1O (stereo not given),-2,-1,-3
CN(C)S(=O)(=O)c1cccc(NC(=S)N/N=C/c2ccc(O)c(O)c2O)c1,2,-3,69*
CS(=O)(=O)Nc1ccc2c(c1)[C@H]1C[C@@H](CC(=O)N3CCc4ccccc4C3)O[C@@H](CO)[C@H]1O2,nt,nt,-4
C[C@@H]1CN([C@@H](C)CO)C(=O)c2cc(NS(C)(=O)=O)ccc2O[C@H]1CN(C)S(C)(=O)=O,nt,nt,-5
CN(C)c1ccc(/C=C(\NC(=O)c2ccccc2)C(=O)NCCCn2ccnc2)cc1,-3,-3,54*
COc1cccc(/C=C2\SC(=S)N(CCC(=O)N3CCCCC3CCO)C2=O)c1 (stereo not given),nt,1,11
C/C(N)=C(/C#N)C(=O)COC(=O)Cc1coc2ccc3ccccc3c12,79*,-1,1
CC(=O)c1cnc2nc(SCc3ccc(C)cc3)nn2c1C,nt,-2,2
CC(C)(C)c1ccc(-c2nc(NCc3cccnc3)c3ccccc3n2)cc1,-2,-3,-5
CC(=NNC(=S)Nc1ccccc1Cl)c1ccccn1,-1,-2,87*
C[C@@H]1CN([C@H](C)CO)C(=O)c2cc(NS(=O)(=O)c3cccs3)ccc2O[C@H]1CN(C)Cc1ccc(Cl)c(Cl)c1,nt,nt,-5
NNC(=O)C1c2ccccc2Oc2ccccc21,0,-2,-3
Cc1ccc(S(=O)(=O)N(C)C[C@H]2Oc3c(NS(=O)(=O)c4ccccc4)cccc3C(=O)N([C@@H](C)CO)C[C@H]2C)cc1,nt,nt,-3
Cc1noc(C)c1NC(=O)N[C@@H]1CC[C@H](CC(=O)Nc2ccc(-c3ccccc3)cc2)O[C@@H]1CO,nt,nt,-2
CCCS(=O)(=O)Nc1cccc(-c2nc3cccnc3s2)c1,-1,-3,46*
C[C@@H]1CN([C@@H](C)CO)C(=O)c2cc(NC(=O)Cn3cnnn3)ccc2O[C@@H]1CN(C)C,nt,nt,-10
SMILES,CAL PDZ FP-1,CAL PDZ FP-2,ARNT-TACC3 inh
CC(=O)OCCNc1cc(N2CCN(C)CC2)c2noc3c2c1C(=O)c1ccccc1-3,nt,0,49*
O=C(CNC(=O)c1ccccc1)OCC(=O)c1ccccc1Cl,49*,0,-4
CO[C@H]1CN(C)C(=O)c2cc(NS(C)(=O)=O)ccc2OC[C@@H](C)N(C(=O)C2CCCCC2)C[C@@H]1C,nt,nt,-13
CN1C(=S)SC(/[N+]([O-])=C/c2cccnc2)C1(C)C (stereo not given),31*,nt,3
COc1cc(/C=N/n2c(-c3n[nH]c4c3CCC4)n[nH]c2=S)cc(OC)c1O,-4,-2,-6
COCCNc1nnc(Cc2ccc(OC)c(OC)c2)c(=O)[nH]1,4,nt,3
O=C(CNC(=S)N(Cc1ccccc1)Cc1cccnc1)NCc1ccccc1,-2,-3,-1
C=CCCCCCCCCC(=O)NNC1CC(=O)N(c2ccccc2)C1=O (stereo not given),49*,0,-6
CNC(=O)Cn1nc(C)c(S(=O)(=O)N2CCOCC2)c1C,50*,-1,nt
COc1ccc(Cl)cc1C(=O)Nc1ccccc1N1CCCCC1,-8,-2,-10
C[C@@H]1CN([C@H](C)CO)C(=O)c2cc(-c3cccc(C#N)c3)cnc2O[C@@H]1CN(C)C(=O)C1CC1,nt,nt,-8
Cc1ccc(Cl)cc1N1CCN(S(=O)(=O)c2ccc(-c3ccc(=O)[nH]n3)o2)CC1,0,-2,-7
COc1ccc(COCC23N=C4SCCCN4[C@H](c4ccccc4O2)[C@H]3CO)cc1,nt,nt,1
COc1ccc(CN(C)C[C@H]2Oc3ccc(NC(=O)Cn4cnnn4)cc3C(=O)N([C@H](C)CO)C[C@@H]2C)cc1,nt,nt,24
O=C(N/N=C/c1ccccn1)c1ccco1,1,0,45*
Cc1ccc(S(=O)(=O)Nc2cccc3c2O[C@@H](CN(C)S(=O)(=O)c2ccccc2)[C@H](C)CN([C@H](C)CO)C3=O)cc1,nt,nt,-7
Cc1ccc(S(=O)(=O)Nc2c3ccccc3nc(=O)n2-c2ccccc2)cc1,-3,-1,-3
CCN(Cc1ccccc1)S(=O)(=O)c1ccc(C(=O)Nc2nnc(-c3ccccc3OC)o2)cc1,-9,nt,10
COc1cc(C(=O)NCc2nnc(SCC(=O)Nc3c(C)cc(C)cc3C)o2)cc(OC)c1OC,60*,-1,2
Cc1nonc1C(=O)N/N=C/c1ccc(O)cc1O,-4,-2,66*
Cc1ccccc1S(=O)(=O)NCC[C@@H]1CC[C@H](NC(=O)C2CC2)[C@H](CO)O1,nt,nt,-5
C[C@H]1CN([C@@H](C)CO)S(=O)(=O)c2ccc(C#CC3CC3)cc2O[C@@H]1CN(C)Cc1ccncc1,nt,nt,23
C[C@H]1CN([C@@H](C)CO)C(=O)Cc2cc(NC(=O)Cc3ccccc3)ccc2O[C@@H]1CN(C)Cc1ccc(C(=O)O)cc1,nt,nt,-4
Cn1c(=O)c(C(=O)CCl)c(N)n(Cc2ccccc2)c1=O,4,0,-1
O=C(c1cccnc1)N1CC[C@@H]2[C@H]1c1cc(-c3ccc(F)cc3)ccc1N[C@@H]2CO,nt,nt,1
SMILES,CAL PDZ FP-1,CAL PDZ FP-2,ARNT-TACC3 inh
CC1(C)Oc2ccc3ccc(=O)oc3c2/C(=C/NNC(N)=S)C1=O,-6,1,75*
CCn1c(COc2cccc3ccccc23)nnc1SCC(N)=O,52*,-1,-4
CC1CCN(CCCn2c(=S)[nH]c3c(sc4ccccc43)c2=O)CC1,50*,12,1
Cc1ccc(C2C(C(=O)O)c3ccccc3C(=O)N2C)c(C)c1 (stereo not given),-1,-2,-5
CC(C)CCNC(=O)NC(=O)COC(=O)/C=C/c1cccc([N+](=O)[O-])c1,37*,6,3
Cc1ccc(-c2ccc3c(c2)O[C@H](CN(C)Cc2ccccn2)[C@@H](C)CN([C@@H](C)CO)S3(=O)=O)cc1,nt,nt,6
COCc1cn(CC[C@@H]2CC[C@@H](NC(=O)c3ccccc3)[C@@H](CO)O2)nn1,nt,nt,1
O=C(CCC(=O)c1ccccc1)Nc1ccccc1OC(F)F,33*,-1,-7
C[C@@H]1CCCCO[C@@H](CN(C)C(=O)Nc2cccc3ccccc23)[C@H](C)CN([C@@H](C)CO)C(=O)c2cc(NS(C)(=O)=O)ccc2O1,nt,nt,27
CC(=O)c1cccc(NS(=O)(=O)c2ccc(NC(=O)N3CCCCC3)cc2)c1,121*,-1,-1
